The target of series [1] is T1, Calcium/calmodulin-dependent protein kinase type IV (Homo sapiens) (UniProt Q16566).
T1 sequence (whole entry): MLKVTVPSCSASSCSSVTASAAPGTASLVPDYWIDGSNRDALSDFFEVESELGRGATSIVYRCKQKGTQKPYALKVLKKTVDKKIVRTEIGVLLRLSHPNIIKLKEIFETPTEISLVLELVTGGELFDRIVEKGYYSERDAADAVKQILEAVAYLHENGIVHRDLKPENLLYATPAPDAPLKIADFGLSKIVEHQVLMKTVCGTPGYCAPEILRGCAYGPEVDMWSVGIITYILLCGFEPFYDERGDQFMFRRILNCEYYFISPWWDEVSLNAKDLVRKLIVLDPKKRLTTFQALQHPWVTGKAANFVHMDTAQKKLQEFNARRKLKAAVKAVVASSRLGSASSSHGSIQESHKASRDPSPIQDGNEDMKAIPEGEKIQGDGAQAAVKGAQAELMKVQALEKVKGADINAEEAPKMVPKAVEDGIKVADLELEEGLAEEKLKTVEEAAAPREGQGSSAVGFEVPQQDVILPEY
As to the kind of experiment: Binding affinity to human CAMK4 at pH 7.4 by fluorescence emission spectra analysis. A digest of the protocol:
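Recombinant CAMKIV kinase domain at 4 μM in 50 mM phosphate pH 7.4 with 150 mM NaCl, 25 °C. Titrated from a 1.0 mM ligand stock up to 132 μM final. Ligands were diluted from DMSO stock and dialyzed in buffer beforehand. Excitation at 280 nm, tryptophan emission read over 300-400 nm. Ka and n taken from a modified Stern–Volmer plot; three measurements.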

In series [2] the test system is HEK293. Put plainly: Cytotoxicity against human HEK293 cells after 48 hrs by MTT assay. Type of series: cell-based. Conditions: HEK293, 48 h. (In general: Tetrazolium dyes change colour on reduction, which living cells bring about.)
A short description of series [3]: Cytotoxicity against human HuH7 cells after 48 hrs by MTT assay. Conditions: Huh-7, 48 h. Type of series: functional, cell-based. A digest of the protocol: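 Exponentially growing HuH7 hepatoma cells at 7000 per well, triplicates, dosed the next day with inhibitors at 5-150 μM for 48 h; curcumin served as positive control. MTT was then added in fresh DMEM for 4-5 h at 37 °C, and formazan was dissolved in DMSO and read at 570 nm. IC50 was derived from percent viability; three independent experiments, mean ± S.D.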

In series [4] the test system is HEK293. As to the kind of experiment: Cytotoxicity against human HEK293 cells up to 25 uM after 48 hrs by MTT assay. The note with it: hek293, 48 h. It counts as cell-based. A digest of the protocol:
(§1)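 HEK293 cells at 7000 per well, triplicates, treated the next day with inhibitors at 5-150 μM for 48 h. MTT was then added to fresh DMEM for 4-5 h at 37 °C. Formazan was dissolved in DMSO and read at 570 nm. Viability given as percent of untreated control.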

Series [5] deals with HEK293. As to the kind of experiment: Cytotoxicity against human HEK293 cells up to 50 uM after 48 hrs by MTT assay. The note with it: hek293, 48 h. It counts as cell-based. In short, it runs like this:
as §1

Bounds are passed on as bounds.

Broadly, the IC50 is the midpoint of a concentration-inhibition curve. Take `Nc1cccc(Oc2cc(Oc3cccc4cccnc34)ncn2)c1`: in series [1], the Kapp stood at 1.6 ×10⁵ /M. Besides, the IC50 in the series on HEK293 [2] was 400 µM; in series [3] it was 116 µM. Also, the Activity result with HEK293 [4] was “Non-toxic”.

For `COc1cc(/C=C/C(=O)CC(=O)/C=C/c2ccc(O)c(OC)c2)ccc1O` [CURCUMIN], the IC50 in the series with HEK293 [2] is above 400 µM; in series [3], 48 µM.

Regarding `COc1ccc(Nc2cc(N3CCNCC3)ncn2)cc1`, in series [1], the Kapp was 2.2 ×10⁸ /M. Moreover, the IC50 in the series on HEK293 [2] is above 400 µM; in series [3] it was 46 µM. The Activity result in the series with HEK293 [5] is recorded as “Non-toxic”.

In the case of `N#Cc1cccnc1N1CCN(c2cc(Oc3cccc4cccnc34)ncn2)CC1`, the Kapp in series [1] stood at 4.6 ×10⁵ /M. The IC50 in the series on HEK293 [2] is above 400 µM; in series [3], 104 µM. Moreover, the Activity result in the series on HEK293 [4] is listed as “Non-toxic”.

Values taken from ChEMBL document CHEMBL3751708, “Structure guided design of potential inhibitors of human calcium-calmodulin dependent protein kinase IV containing pyrimidine scaffold” (Bioorg Med Chem Lett, 2016).
